These results are taken from ChEMBL document CHEMBL3102768, “Synthesis, biological evaluation and SAR of 3-benzoates of ingenol for treatment of actinic keratosis and non-melanoma skin cancer” (Bioorg Med Chem Lett, 2014).

The test system of one data set is HeLa. The data set can be described thus: Induction of necrosis in human HeLa cells assessed as remaining metabolic activity after 30 mins by resazurin dye-based assay. The data set is classed as functional. The note with it: 0.5 h, read-out: LC50 (the source's name). In a few lines: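 HeLa cells were exposed to increasing concentrations up to 400 µM for 30 min at 37 °C. Metabolic activity was then measured with a resazurin-based dye (PrestoBlue). LC50 is the concentration giving 50% loss of metabolic activity.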
Background: Resazurin is reduced to fluorescent resorufin, in cell work by metabolically active cells.

For data set [1], the system named is Keratinocyte. Put plainly: Induction of proimflammatory activity in human primary epidermal keratinocytes assessed as TNFalpha release after 6 hrs relative to ingenol 3-angelate. The data set is classed as functional. In a few lines: (§1)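 Adult log-phase primary epidermal keratinocytes were seeded at 10,000 cells/well. Cells were incubated with titrated compound for 6 h at 37 °C in 5% CO2. Secreted TNFα was measured by Meso Scale 4-spot cytokine plates. EC50 and Emax were referenced to the maximal response of ingenol 3-angelate.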

Data set [2] has as its system Keratinocyte. Put plainly: Induction of proimflammatory activity in human primary epidermal keratinocytes assessed as IL-8 release after 6 hrs. The data set is classed as functional, cell-based. In a few lines: (§2)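 Adult log-phase primary epidermal keratinocytes were seeded at 10,000 cells/well. Cells were incubated with titrated compound for 6 h at 37 °C in 5% CO2. Secreted IL8 was measured by Meso Scale 4-spot cytokine plates or by HTRF. EC50 and Emax were referenced to the maximal response of ingenol 3-angelate.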

A short description of data set [3]: Chemical stability of the compound in aqueous buffer with less than 30% organic solvent assessed as compound recovery at pH 7.4 measured over 16 hrs by HPLC analysis. The data set is classed as physicochemical. The note with it: read-out: Drug recovery. The method, boiled down: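 A DMSO stock was diluted into pre-heated (37 °C) aqueous buffer pH 7.4 to ≤30% v/v organic content. The solution was held at 37 °C in the HPLC autosampler and injected within 5 min, then repeatedly over 16 h. Recovery was taken from the decrease in compound peak area, with UV detection normally at 270 nm.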

The test system of data set [4] is Keratinocyte. Put plainly: Induction of proimflammatory activity in human primary epidermal keratinocytes assessed as IL-8 release after 6 hrs relative to ingenol 3-angelate. Format: functional. In a few lines: as §2
The test system of data set [5] is Keratinocyte. Put plainly: Induction of proimflammatory activity in human primary epidermal keratinocytes assessed as TNFalpha release after 6 hrs. The data set is classed as functional, cell-based. The method, boiled down: as §1
A short description of data set [6]: Immunostimulatory activity in polymorphonuclear leukocytes (unknown origin) assessed as induction of oxidative burst after 40 mins by fluorescence assay relative to ingenol 3-angelate. Format: functional. In a few lines: (§3)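 PMN were isolated from fresh buffy coats. Cells were incubated 40 min at ambient temperature with titrated compound (top concentration 10 µM) pre-mixed with hydroethidine. Respiratory burst was read as fluorescence at ex 485/em 579 nm. EC50 is the concentration giving 50% of the maximum effect of ingenol 3-angelate; Emax is the maximal response relative to it.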

Data set [7] has as its target Protein kinase C delta type (Homo sapiens, UniProt Q05655). The data set can be described thus: Activation of PKCdelta (unknown origin) after 40 mins. The method, boiled down:
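In vitro PKCδ phosphorylation of a PKC peptide substrate, with 0.05 mg/mL phosphatidylserine and no diacylglycerol. Compounds were tested as a twelve-point semilog dilution series starting at 10 µM. The reaction was started with ATP and run 40 min at room temperature.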

Data set [8] can be described thus: Immunostimulatory activity in polymorphonuclear leukocytes (unknown origin) assessed as induction of oxidative burst after 40 mins by fluorescence assay. The data set is classed as functional, cell-based. In a few lines:
as §3

Bounds are passed on as bounds.

Protein kinase C delta type, sequence (Q05655 whole entry): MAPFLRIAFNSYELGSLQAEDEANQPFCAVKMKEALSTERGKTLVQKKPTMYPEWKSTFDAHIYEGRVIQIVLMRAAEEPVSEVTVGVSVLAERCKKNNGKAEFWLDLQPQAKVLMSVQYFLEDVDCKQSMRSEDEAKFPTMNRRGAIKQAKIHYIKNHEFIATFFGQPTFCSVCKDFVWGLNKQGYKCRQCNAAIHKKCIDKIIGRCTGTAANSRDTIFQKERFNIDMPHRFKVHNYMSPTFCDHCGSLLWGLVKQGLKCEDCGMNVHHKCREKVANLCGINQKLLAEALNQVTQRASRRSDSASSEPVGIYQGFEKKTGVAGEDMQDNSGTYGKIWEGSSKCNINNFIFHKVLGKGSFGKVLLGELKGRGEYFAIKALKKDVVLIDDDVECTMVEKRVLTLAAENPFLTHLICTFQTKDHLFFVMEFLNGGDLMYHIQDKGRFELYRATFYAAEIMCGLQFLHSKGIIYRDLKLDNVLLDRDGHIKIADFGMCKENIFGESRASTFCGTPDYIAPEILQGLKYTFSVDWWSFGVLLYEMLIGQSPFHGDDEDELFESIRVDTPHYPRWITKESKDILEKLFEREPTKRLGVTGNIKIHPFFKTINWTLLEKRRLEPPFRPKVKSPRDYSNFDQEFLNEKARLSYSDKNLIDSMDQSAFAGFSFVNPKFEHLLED

Consider `CC1=C[C@]23C(=O)[C@@H](C=C(CO)[C@@H](O)[C@]2(O)[C@H]1OC(=O)c1ccccc1Nc1ccccc1)[C@H]1[C@@H](C[C@H]3C)C1(C)C`, for which the CC50 in the data set with HeLa worked out at 307000 nM. Also, the Emax – broadly, the greatest response seen or fitted, relative to the assay's reference – is 120% in the data set on Keratinocyte [1], 103% with Keratinocyte [4] and 129% in data set [6]. For the same molecule, the EC50 – broadly, the concentration needed to bring the measured effect to its halfway point – worked out at 3.7 nM in the data set with Keratinocyte [2], 5 nM in the data set on Keratinocyte [5], 4.2 nM in data set [7] and 11 nM in [8]. Also, the remaining at 16 h in data set [3] was 58%.
On to `COc1cccc(OC)c1C(=O)O[C@H]1C(C)=C[C@]23C(=O)[C@@H](C=C(CO)[C@@H](O)[C@]12O)[C@H]1[C@@H](C[C@H]3C)C1(C)C`, for which, in the data set with HeLa, the CC50 amounted to 400000 nM. For the same molecule, the maximum response (Emax) in the data set on Keratinocyte [1] is 113%; with Keratinocyte [4], 107%; in data set [6], 116%. Further, the concentration giving a half-maximal response (EC50) with Keratinocyte [2] is 44 nM; in the data set with Keratinocyte [5], 57 nM; in data set [7], 156 nM; in data set [8] it was 84 nM. In addition, in data set [3], the remaining at 16 h is more than 95%.
Take `CC1=C[C@]23C(=O)[C@@H](C=C(CO)[C@@H](O)[C@]2(O)[C@H]1OC(=O)c1ccccc1Br)[C@H]1[C@@H](C[C@H]3C)C1(C)C`: the CC50 with HeLa was 141000 nM. Further, the results for the Emax (in the data set on Keratinocyte [1]; in the data set with Keratinocyte [4]; in [6]) were 96%, 93% and 99%, respectively. For the same molecule, the EC50 came to 2.3 nM in the data set on Keratinocyte [2], 8.2 nM in the data set on Keratinocyte [5], 3.8 nM in data set [7] and 4.3 nM in [8]. Besides, the remaining at 16 h in data set [3] turned out to be 44%.
In the case of `CC1=C[C@]23C(=O)[C@@H](C=C(CO)[C@@H](O)[C@]2(O)[C@H]1OC(=O)c1ccccc1-c1ccccc1)[C@H]1[C@@H](C[C@H]3C)C1(C)C`, the CC50 with HeLa turned out to be 77000 nM. Further, the maximal response (Emax) in the data set with Keratinocyte [1] was found to be 91%; in the data set with Keratinocyte [4], 87%; in [6], 105%. In addition, the EC50 in the data set on Keratinocyte [2] came to 1.5 nM; in the data set with Keratinocyte [5], 1.6 nM; in [7] it was 3.3 nM; in data set [8], 16 nM. The remaining at 16 h in [3] was found to be 77%.
Turning to `CC1=C[C@]23C(=O)[C@@H](C=C(CO)[C@@H](O)[C@]2(O)[C@H]1OC(=O)c1c(C)cccc1O)[C@H]1[C@@H](C[C@H]3C)C1(C)C`, the CC50 in the data set with HeLa came to 199000 nM. Moreover, the Emax in the data set on Keratinocyte [1] was determined as 156%; in the data set with Keratinocyte [4], 105%; in [6], 125%. For the same molecule, the 50% effective concentration (EC50) came to 71 nM with Keratinocyte [2], 98 nM in the data set with Keratinocyte [5], 13.4 nM in data set [7] and 9.4 nM in [8]. For the same molecule, the remaining at 16 h in [3] is more than 95%.
In the case of `COc1ccccc1C(=O)O[C@H]1C(C)=C[C@]23C(=O)[C@@H](C=C(CO)[C@@H](O)[C@]12O)[C@H]1[C@@H](C[C@H]3C)C1(C)C`, the CC50 with HeLa is 220000 nM. Besides, the maximal response (Emax) is 100% with Keratinocyte [1], 100% in the data set on Keratinocyte [4] and 107% in data set [6]. In addition, the EC50 was found to be 42 nM in the data set on Keratinocyte [2], 38 nM in the data set with Keratinocyte [5], 25.7 nM in data set [7] and 6.8 nM in data set [8]. In addition, the remaining at 16 h in data set [3] was determined as 70%.
As to `CC1=C[C@]23C(=O)[C@@H](C=C(CO)[C@@H](O)[C@]2(O)[C@H]1OCc1ccccc1)[C@H]1[C@@H](C[C@H]3C)C1(C)C`, the CC50 with HeLa stood at 378000 nM. Further, the EC50 with Keratinocyte [2] is 4520 nM; in data set [7], more than 10000 nM; in data set [8], 4540 nM. Further, the remaining at 16 h in [3] was more than 95%. Also, the Emax in the data set on Keratinocyte [4] stood at 58%.
Consider `CC1=C[C@]23C(=O)[C@@H](C=C(CO)[C@@H](O)[C@]2(O)[C@H]1OC(=O)c1c(C)cccc1C)[C@H]1[C@@H](C[C@H]3C)C1(C)C`, for which the CC50 in the data set with HeLa is 97000 nM. The Emax was 61% in the data set with Keratinocyte [1], 66% in the data set with Keratinocyte [4] and 123% in data set [6]. Besides, the half-maximal effective concentration (EC50) worked out at 62 nM with Keratinocyte [2], 83 nM with Keratinocyte [5], 10.8 nM in [7] and 13 nM in data set [8]. Also, the remaining at 16 h in data set [3] is more than 95%.
Take `CNc1ccccc1C(=O)O[C@H]1C(C)=C[C@]23C(=O)[C@@H](C=C(CO)[C@@H](O)[C@]12O)[C@H]1[C@@H](C[C@H]3C)C1(C)C`: the CC50 with HeLa turned out to be 95000 nM. Moreover, the maximal response (Emax) in the data set with Keratinocyte [1] was 134%; with Keratinocyte [4], 99%; in data set [6], 113%. Besides, the EC50 in the data set on Keratinocyte [2] was 0.79 nM; in the data set on Keratinocyte [5], 1 nM; in data set [7] it was 2.5 nM; in data set [8] it was 6.7 nM. Also, the remaining at 16 h in data set [3] was found to be 68%.
As to `CC1=C[C@]23C(=O)[C@@H](C=C(CO)[C@@H](O)[C@]2(O)[C@H]1OC(=O)c1c(Cl)cccc1Cl)[C@H]1[C@@H](C[C@H]3C)C1(C)C`, in the data set with HeLa, the CC50 was determined as 59000 nM. For the same molecule, the results for the Emax (in the data set with Keratinocyte [1]; in the data set with Keratinocyte [4]; in data set [6]) were 42%, 45% and 123%, respectively. The EC50 in the data set on Keratinocyte [2] came out at 113 nM; in the data set on Keratinocyte [5], 278 nM; in data set [7], 19.8 nM; in [8] it was 21 nM. The remaining at 16 h in [3] is more than 95%.
Take `CC1=C[C@]23C(=O)[C@@H](C=C(CO)[C@@H](O)[C@]2(O)[C@H]1OC(=O)c1ccccc1Oc1ccccc1)[C@H]1[C@@H](C[C@H]3C)C1(C)C`: the CC50 in the data set with HeLa worked out at 83000 nM. Besides, the Emax in the data set with Keratinocyte [1] was 86%; in the data set on Keratinocyte [4], 87%; in data set [6], 98%. The EC50 stood at 1.1 nM in the data set with Keratinocyte [2], 1.4 nM with Keratinocyte [5], 13.1 nM in [7] and 9.4 nM in data set [8]. For the same molecule, the remaining at 16 h in data set [3] is 80%.
Turning to `CC1=C[C@]23C(=O)[C@@H](C=C(CO)[C@@H](O)[C@]2(O)[C@H]1OC(=O)c1c(C)cccc1N)[C@H]1[C@@H](C[C@H]3C)C1(C)C`, the CC50 in the data set with HeLa came out at 146000 nM. Moreover, the Emax with Keratinocyte [1] came out at 108%; with Keratinocyte [4], 118%; in data set [6], 117%. Further, the half-maximal effective concentration (EC50) in the data set with Keratinocyte [2] was found to be 8.2 nM; in the data set with Keratinocyte [5] it was 12 nM; in data set [7], 8 nM; in data set [8], 8.6 nM. The remaining at 16 h in [3] was more than 95%.
Regarding `CC(=O)Nc1cccc(C)c1C(=O)O[C@H]1C(C)=C[C@]23C(=O)[C@@H](C=C(CO)[C@@H](O)[C@]12O)[C@H]1[C@@H](C[C@H]3C)C1(C)C`, the maximal effect (Emax) in the data set with Keratinocyte [1] was 92%; with Keratinocyte [4], 92%; in data set [6], 113%. The EC50 was found to be 534 nM with Keratinocyte [2], 632 nM in the data set with Keratinocyte [5], 988 nM in data set [7] and 538 nM in data set [8]. Further, in data set [3], the remaining at 16 h is 82%.
